The list is not random: actives were taken first. Their share in the collection is about 1.7%.
HNF4A DNA FP = change in binding of human HNF4 alpha to DNA. P41235. HNF4a-FITC DNA binding, fluorescence polarization, 1 h. activity change, % at 10 µM. actives 0.3% (n = 360,000); in the data active means activity change above about 30%, passing the limit was not always enough
Target sequence (P41235 whole entry, looked up): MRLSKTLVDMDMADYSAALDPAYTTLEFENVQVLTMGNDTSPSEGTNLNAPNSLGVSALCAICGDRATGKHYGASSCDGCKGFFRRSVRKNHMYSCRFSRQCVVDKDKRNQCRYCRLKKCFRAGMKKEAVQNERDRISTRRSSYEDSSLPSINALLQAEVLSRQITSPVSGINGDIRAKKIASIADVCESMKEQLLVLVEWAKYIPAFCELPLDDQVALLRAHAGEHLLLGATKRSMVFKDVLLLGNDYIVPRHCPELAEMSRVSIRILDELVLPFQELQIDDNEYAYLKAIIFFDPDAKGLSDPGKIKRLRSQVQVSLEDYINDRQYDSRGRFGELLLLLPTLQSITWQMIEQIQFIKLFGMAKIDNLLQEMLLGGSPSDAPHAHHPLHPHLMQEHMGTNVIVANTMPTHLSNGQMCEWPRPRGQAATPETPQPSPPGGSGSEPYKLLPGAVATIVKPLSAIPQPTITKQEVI
TPT1 inh = C. albicans TPT1 enzyme inhibition; recombinant caTPT1, FP RNA substrate dephosphorylation; inhibition, % at 5 µM; actives 0.81% (n = 300,000);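 active means inhibition above the mean of all tested compounds plus 3 SD, set per screening campaign, cut at about 24% in these data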
IDE cell activ = boosts human insulin-degrading enzyme activity in HEK cells | P14735 | FAbeta-B cleavage, fluorescence polarization; 0% vehicle, 100% cell-free pure enzyme wells | activation, % at 5.96 µM | actives 0.073% (n = 340,000) | AID 493087;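 active means activation above the mean of all tested compounds plus 3 SD, set per screening campaign, cut at about 17% in these data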
Rpn11 inh = Rpn11 (human) deubiquitinase inhibition; O00487; human 26S proteasome, Ub4-pepOG fluorescence polarization; 20S core pre-blocked with epoxomicin; calls only at 20 µM; actives 0.59% (n = 360,000); AID 588493;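 active means inhibition at 20 µM, scaled to each plate's controls, above about 33%, limit read from the data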
IDE cell inh = inhibitors of human insulin-degrading enzyme in cells; P14735; HEK cells, FAbetaB cleavage, fluorescence polarization; inhibition, % at 5.59 µM; actives 0.41% (n = 320,000);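 active means percent inhibition above the average of all tested compounds plus 3 SD, set per screening campaign, cut at about 16% in these data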;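 further: IDE supplied by intact live HEK cells; FP after avidin binding of uncleaved biotin substrate so inhibition keeps polarization high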
CSN inh = inhibitors of human CSN-mediated cullin deneddylation | Q92905 | Purified CSN, SCF-Nedd8-OG deneddylation, fluorescence polarization | inhibition, % at 12.5 µM | actives 0.38% (n = 360,000) | AID 651999;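 active means pattern-corrected inhibition above about 35%, with an unprinted fluorescence ratio check between 0.5 and 1.5, limit read from the data, passing the limit was not always enough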
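Assay system: HEK293T-derived human Csn5 enzyme; quantity: 0.24 nM enzyme; medium: Tris/NaCl/DTT buffer, pH 7.5; also added: substrate SCFSkp2-Nedd8OG, 10 nM; doses: 12.5 µM compound; schedule: 90 min reaction at room temperature; signal: FP; read-out: % inhibition of substrate cleavage by Csn5; benchmarks: substrate-only high control, full reaction low control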
IDE cell inh cf = cellular human IDE inhibition, confirmation. shares compounds with IDE cell inh. HEK cells, FAbetaB cleavage, fluorescence polarization. inhibition, % at 5.59 µM. actives 51% (n = 1,200);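 active means mean inhibition across triplicate wells above the cutoff set by the earlier primary insulin-degrading enzyme screen, cut at about 16% in these data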
HEK293 tox = counter-screen for IDE inhibitors: cytotoxicity in HEK cells; inhibition, % at 5.59 µM; shares compounds with IDE cell inh; actives 28% (n = 1,200); HEK293 cytotoxicity, ATP luminescence; in the data active means inhibition above about 22%
Rpn11 inh conf = Rpn11 inhibition confirmation, single concentration. shares compounds with Rpn11 inh. purified human 26S proteasome, Ub4-pepOG fluorescence polarization; proteasome pretreated with epoxomicin. inhibition, % at 20 µM. actives 29% (n = 1,900)
MMP-2 counter-1 = blocks human MMP-2, flagging nonselective RPN11 hits | shares compounds with Rpn11 inh | recombinant MMP-2, FRET peptide cleavage fluorescence | inhibition, % at 20 µM | actives 4% (n = 1,900) | AID 602330;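 further: human MMP-2 activated beforehand with APMA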
Thrombin FP = counter-screen for RPN11 inhibitors: inhibition of bovine thrombin. shares compounds with Rpn11 inh. bovine thrombin cleavage of Ub4-pepOG, fluorescence polarization. inhibition, % at 20 µM. actives 13% (n = 1,900);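 active means mean inhibition at least 40% at 20 µM, or signal 3 deviations below plate average, so some actives read negative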
CSN5 deneddyl = validation of inhibitors of human CSN-mediated cullin deneddylation | Csn5 deneddylation of SCF-Nedd8OG, fluorescence polarization, 90 min | inhibition, % at 16.6 µM | shares compounds with CSN inh | actives 62% (n = 540) | AID 720654; in the data active means inhibition above about 50%
MMP-2 counter-2 = counter-screen for CSN deneddylation inhibitors: human MMP-2 inhibition; shares compounds with CSN inh; recombinant MMP-2, FRET substrate fluorescence, 60 min; inhibition, % at 16.6 µM; actives 33% (n = 540);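 active means corrected plate-normalized z-score of 5 or more, or -5 or less, or inhibition of 15% or more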
Thrombin counter = counter-screen for CSN deneddylation inhibitors: bovine thrombin inhibition | actives 49% (n = 540) | bovine thrombin cleavage of Ub4-pepOG, fluorescence polarization | shares compounds with CSN inh | inhibition, % at 16.6 µM;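 active means inhibition at or above a set limit, with a fluorescence interference ratio between 0.5 and a set maximum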
Of the large screens only hits and unclear results are named; the others gave an inactive call (follow-up assays come after a bar, where shown). Unless noted, no stated cut-off is given here; in the data, active means inhibition above about 40%; inactive means the rest.

O=C(CF)NC(Nc1cccc2cccnc12)C(Cl)(Cl)Cl (configuration not stated)	none
CCCCCCCSc1cc(OC)c(CCNC)cc1OC	none
COc1ccc(-n2c(/C=C/c3ccc(O)cc3)nc3ccccc3c2=O)cc1	Rpn11 inh active, IDE cell inh 31 | IDE cell inh cf 76 | HEK293 tox inactive | Rpn11 inh conf inactive | MMP-2 counter-1 47 | Thrombin FP inactive
Cc1ccc(/C=C2\C(=O)NC(=S)N(c3ccc(F)cc3)C2=O)o1	Rpn11 inh active (no result: TPT1 inh, IDE cell inh) | Rpn11 inh conf 44 | MMP-2 counter-1 55 | Thrombin FP 57
CCCCCSc1cc(OC)c(CCNC)cc1OC	Rpn11 inh active | Rpn11 inh conf inactive | MMP-2 counter-1 inactive | Thrombin FP inactive
O=C(NN=Cc1ccc(N(CCCl)CCCl)cc1)C(=O)c1c[nH]c2ccccc12	Rpn11 inh active (no result: TPT1 inh, IDE cell inh) | Rpn11 inh conf 57 | MMP-2 counter-1 inactive | Thrombin FP inactive
O=C(N/N=C/c1c(O)n(Cc2ccc(F)cc2)c(=O)[nH]c1=O)c1ccccc1O	none
O=C1NC(=O)N(c2ccc(Cl)cc2)C(=O)/C1=C/c1coc2ccc(O)cc2c1=O	Rpn11 inh active | Rpn11 inh conf inactive | MMP-2 counter-1 inactive | Thrombin FP inactive
CC(C)COC(=O)c1ccccc1C(=O)OCC(C)C	none
O=c1c2ccccc2nc(/C=C/c2ccc(O)cc2)n1-c1ccc(O)cc1	IDE cell inh 62 | IDE cell inh cf 133 | HEK293 tox inactive
C=CCn1c(O)c(C(C)=Nc2cc(OC)ccc2OC)c(=O)[nH]c1=O	none
O=C(N/N=C/c1c(O)n(CCc2ccc(F)cc2)c(=O)[nH]c1=O)c1ccccc1	Rpn11 inh active (no result: IDE cell activ) | Rpn11 inh conf inactive | MMP-2 counter-1 inactive | Thrombin FP inactive
c1ccc(CNC2=NCCS2)cc1	none
O=C1NC(=O)N(c2cccc(Cl)c2)C(=O)/C1=C\c1ccc(Sc2nc3ccccc3[nH]2)o1	Rpn11 inh active, IDE cell inh 26, CSN inh 38 | IDE cell inh cf inactive | HEK293 tox inactive | CSN5 deneddyl inactive | MMP-2 counter-2 inactive | Thrombin counter 25
C=Cc1ccc(Cn2c(C(=O)O)c(C=O)c3ccccc32)cc1	Rpn11 inh active | Rpn11 inh conf 155 | MMP-2 counter-1 inactive | Thrombin FP 60
Cn1cc(C(=O)N2CCOCC2)c2ccccc21	none
CN1C(=O)C(=Cc2c(OCc3cnc(Cl)s3)ccc3ccccc23)C(=O)N(C)C1=O	none
CC(=O)OC1(c2ccc(C)cc2)CN2CCC1c1ccccc12 (configuration not stated)	none
COCC(=O)N1Cc2ccccc2-n2nncc2C1	none (no result: TPT1 inh, IDE cell inh)
CN(C)C1(CNC(=O)c2ccc(NS(=O)(=O)c3ccc(Cl)c(Cl)c3)cc2)CCCCC1	none (no result: TPT1 inh)
COc1ccc(CCn2c(O)c(C=Nc3ccccc3F)c(=O)[nH]c2=O)cc1OC	Rpn11 inh active | Rpn11 inh conf inactive | MMP-2 counter-1 inactive | Thrombin FP inactive
CCOC(=O)c1c(C)n(Cc2ccccc2)c2ccc(OCC(O)CNC(C)(C)C)cc12 (configuration not stated)	IDE cell inh 38 | IDE cell inh cf 19 | HEK293 tox inactive
Cc1cccn2c(=O)c3cc(C(=O)N4CCC5(CC4)OCCO5)n(C)c3nc12	Rpn11 inh active | Rpn11 inh conf inactive | MMP-2 counter-1 inactive | Thrombin FP inactive
Cn1cc(C(=O)NC2CC2)c2ccccc21	none
C[CH2][Hg][S]c1ccccc1C(=O)O	IDE cell inh 53 | IDE cell inh cf 21 | HEK293 tox 122
O=c1[nH]c(=O)n(Cc2ccccc2)c(O)c1/C=N/NCCO	Rpn11 inh active, IDE cell inh 16 (no result: IDE cell activ) | IDE cell inh cf inactive | HEK293 tox inactive | Rpn11 inh conf inactive | MMP-2 counter-1 inactive | Thrombin FP inactive
O=C(O)CSC(=S)N1CC2CC(C1)c1cccc(=O)n1C2 (configuration not stated)	none
CCOC(=O)c1c(C)n(Cc2ccccc2)c2ccc(OCC(O)Cn3nc(C)nc3C)cc12 (configuration not stated)	none
CCOC(=O)C1CCN(/C=C2/C(=O)NC(=S)N(c3ccccc3F)C2=O)CC1	none
Cc1ccc(N2C(=O)/C(=C/N3CCN(C(=O)c4ccco4)CC3)C(=O)NC2=S)cc1C	Rpn11 inh active | Rpn11 inh conf inactive | MMP-2 counter-1 inactive | Thrombin FP inactive
Cc1cc(/C=C2\C(=O)NC(=O)N(c3ccc(Br)cc3)C2=O)c(C)n1C	none
O=C(NN=Cc1ccc(N(CCCl)CCCl)cc1)c1cc(=O)[nH]c(=O)[nH]1	none (no result: TPT1 inh, IDE cell inh)
O=Cc1c(C(=O)O)n(Cc2ccc(F)cc2Cl)c2ccccc12	none (no result: TPT1 inh, IDE cell inh)
O=c1c2ccccc2ncn1-c1ccc([N+](=O)[O-])c(C(F)(F)F)c1	none
Cc1cc(/C=C2/C(=O)NC(=O)N(c3ccc(Br)cc3)C2=O)c(C)n1C	Rpn11 inh active | Rpn11 inh conf inactive | MMP-2 counter-1 inactive | Thrombin FP inactive
CCN1/C(=C\C=C\C2=[N+](CC)c3ccccc3C2(C)C)C(C)(C)c2ccccc21	IDE cell inh 82 (not shown: Rpn11 inh) | IDE cell inh cf 173 | HEK293 tox 120
CCC(C)N1C(=O)NC(=O)C2(Cc3c(ccc4ccccc34)N(C)C2)C1=O (configuration not stated)	none

Assay outcomes from PubChem BioAssay.
